Data from ChEMBL document CHEMBL3085645, “Design, synthesis and biological evaluation of phosphorodiamidate prodrugs of antiviral and anticancer nucleosides” (Eur J Med Chem, 2013).

Columns and labels:
[1] = Cytotoxicity against HEL cells; assay type: cell-based; settings: human
[2] = system: Human immunodeficiency virus 1; assay: Antiviral activity against HIV1 infected in human MT4 cells assessed as p24 production after 3 days; settings: Human immunodeficiency virus 1, MT4, 72 h
Human alphaherpesvirus 2 = assay: Antiviral activity against Herpes simplex virus 2 G infected in HEL cells assessed as inhibition of virus-induced cytopathicity; assay type: functional, organism-based; settings: Human alphaherpesvirus 2, strain G
Human alphaherpesvirus 1 [3] = assay: Antiviral activity against Herpes simplex virus 1 KOS infected in HEL cells assessed as inhibition of virus-induced cytopathicity; assay type: functional, organism-based; settings: Human alphaherpesvirus 1, KOS
[4] = Prodrug conversion assessed as carboxypeptidase Y (unknown origin)-mediated metabolite formation lacking one ester moiety at 5 mg measured every 5 mins for 24 hrs by 31P-NMR analysis; assay type: ADME; settings: human
In short: (§1)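 Prodrug incubated with carboxypeptidase Y in d6-acetone/Trizma buffer (pH 7.6); conversion followed over time by 31P NMR.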

[5] = Chemical stability in d6 acetone/trizma buffer at 5 mg in absence of carboxypeptidase Y; assay type: physicochemical
In short: (§2)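 Prodrug kept in d6-acetone plus Trizma buffer (pH 7.6) without carboxypeptidase Y; integrity followed by 31P NMR.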

MT4 = assay: Cytotoxicity against human MT4 cells assessed as cell viability by propidium iodide staining-based cell counting analysis
In short: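 MT-4 cultures, untreated or treated, were counted on an automated cell counter. Total and dead cells were enumerated by propidium iodide-based assay.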

[6] = Prodrug conversion assessed as carboxypeptidase Y (unknown origin)-mediated (8S)-1-(2-amino-6-oxo-1,6-dihydro-9H-purin-9-yl)-8-methyl-6-oxido-2,5-dioxa-7-aza-6-phosphanonan-9-oate 6-oxide formation at 5 mg measured after 7.5 hrs by 31P-NMR analysis; assay type: ADME; settings: human; in short: as §1
[7] = Chemical stability in d6 acetone/trizma buffer at 4.8 mg in absence of carboxypeptidase Y; assay type: physicochemical; in short: as §2
Human alphaherpesvirus 1 [8] = assay: Antiviral activity against acyclovir-resistant thymidine kinase-deficient Herpes simplex virus 1 KOS infected in HEL cells assessed as inhibition of virus-induced cytopathicity; assay type: functional, organism-based; settings: Human alphaherpesvirus 1, KOS
Hepatitis C virus = assay: Antiviral activity against Hepatitis C virus genotype 1b infected in human HuH7 cells assessed as inhibition of viral replication; assay type: functional, organism-based, Hepacivirus hominis; settings: Huh-7, read-out: EC50
Felid alphaherpesvirus 1 = assay: Antiviral activity against Feline herpesvirus infected in cat CRFK cells assessed as inhibition of virus-induced cytopathicity; assay type: functional, organism-based; settings: Felid alphaherpesvirus 1, CRFK
[9] = Prodrug conversion assessed as carboxypeptidase Y (unknown origin)-mediated (S)-2-((((2R,3S,4R,5R)-5-(5-amino-4-carbamoyl-1H-imidazol-1-yl)-3,4-dihydroxytetrahydrofuran-2-yl)methoxy)oxidophosphorylamino)propanoate formation at 4.8 mg measured after 24 hrs by 31P-NMR analysis; assay type: ADME; settings: human; in short: as §1
HeLa [10] = assay: Cytostatic activity against thymidine kinase-deficient human HeLa cells assessed as growth inhibition after 3 days by particle counting analysis; assay type: functional, cell-based; settings: 72 h
In short: (§3)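 Tumor cells seeded and exposed to a range of compound concentrations. Cell number counted with a particle counter after 2 days (L1210, L1210/TK) or 3 days (CEM, CEM/TK, HeLa, HeLa TK, Caco-2, Colo-320).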

L1210 = assay: Cytostatic activity against mouse L1210 cells assessed as growth inhibition after 2 days by particle counting analysis; assay type: functional, cell-based; settings: L1210, 48 h; in short: as §3
HeLa [11] = assay: Cytostatic activity against human HeLa cells assessed as growth inhibition after 3 days by particle counting analysis; assay type: functional, cell-based; settings: 72 h; in short: as §3
CCRF-CEM = assay: Cytostatic activity against human CEM cells assessed as growth inhibition after 3 days by particle counting analysis; assay type: functional, cell-based; settings: 72 h; in short: as §3

| SMILES | MCC [1] [µM] | EC50 [2] [µM] | EC50 (Human alphaherpesvirus 2) [µM] | EC50 (Human alphaherpesvirus 1 [3]) [µM] | Drug metabolism [4] | Stability [5] | CC50 (MT4) [µM] | Drug metabolism [6] | Stability [7] | EC50 (Human alphaherpesvirus 1 [8]) [µM] | EC50 (Hepatitis C virus) [µM] | EC50 (Felid alphaherpesvirus 1) [µM] | Drug metabolism [9] | IC50 (HeLa [10]) [µM] | IC50 (L1210) [µM] | IC50 (HeLa [11]) [µM] | IC50 (CCRF-CEM) [µM] |
| --- | --- | --- | --- | --- | --- | --- | --- | --- | --- | --- | --- | --- | --- | --- | --- | --- | --- |
| C[C@H](NP(=O)(N[C@@H](C)C(=O)OCc1ccccc1)OCCOCn1cnc2c(=O)[nH]c(N)nc21)C(=O)OCc1ccccc1 | > 100 | 2.01 | 16 | 18 | Active | Stable | 34.9 | Active | Stable | 25 | > 100 | > 100 |  |  |  |  |  |
| C[C@H](NP(=O)(N[C@@H](C)C(=O)OCC(C)(C)C)OC[C@H]1O[C@@H](n2cnc(C(N)=O)c2N)[C@H](O)[C@@H]1O)C(=O)OCC(C)(C)C | > 100 |  | > 100 | > 100 |  |  |  |  |  | > 100 |  | > 100 | Not Active | > 250 | > 250 | > 250 | > 250 |
| C[C@H](NP(=O)(N[C@@H](C)C(=O)OCC(C)(C)C)OCCOCn1cnc2c(=O)[nH]c(N)nc21)C(=O)OCC(C)(C)C | > 100 | 4.07 | 40 | 33 |  |  | 82.8 |  |  | 20 | > 100 | > 100 |  |  |  |  |  |
